Experimental data from article PMC3428507 (Journal of molecular biology, 2012).

Experiments:
Pf1 PHD1 = Pf1 PHD1 (Homo sapiens, UniProt Q96QT6); assay: NMR of mixture of 15N-MRG15 CD and 15N-Pf1 PHD1; assay type: binding; conditions: 1:1 mixture, absence of histone targets
How it was run: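 Both proteins were recombinant, expressed in E. coli BL21(DE3) and uniformly 15N-labelled by growth in M9 minimal medium with 15N-ammonium sulfate. They were purified by affinity resin, TEV cleavage and reversed-phase HPLC, then lyophilized; labelling was confirmed by ESI-MS. Pf1 PHD1 was refolded in 6 M Gdn-HCl with 50 mM DTT (42 °C, 5 h), given ZnSO4, and gel-filtered. Concentrations were measured spectrophotometrically.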

[1] = system: Pf1 PHD1/MBD (residues 48–241); assay: NMR of 15N-labeled Pf1 PHD1/MBD with MRG15 proteins; assay type: binding, human
H3 (1-42) = assay: 15N-labeled H3; assay type: binding, human; conditions: 80 μM 15N-H3, 2 equivalents unlabeled Pf1 PHD1; 20 mM Tris-d11 pH 6.0, 50 mM NaCl, 10 μM ZnSO4, 15 mM DTT, 25 °C
[2] = system: Pf1 PHD1 (residues 48–116); assay: NMR of 15N-labeled Pf1 PHD1 with full-length MRG15 and Pf1 MBD; assay type: binding, human; conditions: 1:1 mixture with full-length MRG15; pH 7.5, 25 °C

B1: MRG15 CD: MRG15 CD (residues 1–90) (protein)
chain: MAPKQDPKPKFQEGERVLCFHGPLLYEAKCVKVAIKDKQVKYFIHYSGWNKNWDEWVPESRVLKYVDTNLQKQRELQKANQEQYAEGKMR
modifications: left off: His6, N-terminal, cleaved
- direct interaction of MRG15 CD and Pf1 PHD1 (Pf1 PHD1): largely unperturbed
- involvement of MRG15 CD in PHD1 interactions ([1]; 1D 1H NMR of Pf1 PHD1/MBD-MRG15 complex (Supp. Fig. S4)): appeared to be not involved in PHD1 interactions

B2: PHD1: human Pf1 PHD1 domain (residues 48–116) (protein)
chain: RRSGRATNHDSCDSCKEGGDLLCCDHCPAAFHLQCCNPPLSEEMLPPGEWMCHRCTVRRKKREQKKELG
modifications: left off: GST, end not stated, cleaved
- perturbation of H3 (1-42) resonances (H3 (1-42)): The amide resonances of Thr3 and Lys4 were broadened beyond detection upon PHD1 addition while that of Thr6 was significantly broadened

B3: full-length MRG15: full-length MRG15 (residues 1–323) (protein)
chain: MAPKQDPKPKFQEGERVLCFHGPLLYEAKCVKVAIKDKQVKYFIHYSGWNKNWDEWVPESRVLKYVDTNLQKQRELQKANQEQYAEGKMRGAAPGKKTSGLQQKNVEVKTKKNKQKTPGNGDGGSTSETPQPPRKKRARVDPTVENEETFMNRVEVKVKIPEELKPWLVDDWDLITRQKQLFYLPAKKNVDSILEDYANYKKSRGNTDNKEYAVNEVVAGIKEYFNVMLGTQLLYKFERPQYAEILADHPDAPMSQVYGAPHLLRLFVRIGAMLAYTPLDEKSLALLLNYLHDFLKYLAKNSATLFSASDYEVAPPEYHRKAV
modifications: left off: His tag (from the vector pMCSG7), end not stated, state not stated
- effect on 15N-PHD1 spectrum without Pf1 MBD [2]: little or no perturbations compared to the apo-PHD1
- effect on 15N-Pf1 PHD1/MBD spectrum ([1]; equimolar, 20 mM Tris pH 7.5, 50 mM NaCl, 10 μM ZnSO4, 15 mM DTT, 0.2% NaN3, 25 °C): disappearance of most of the resonances belonging to the PHD1 domain
